An excerpt weighted towards active compounds, which were near 3.8% of everything screened.
KCNQ1 act = potentiators or activators of human KCNQ1 potassium channel; P51787; CHO-K1 KCNQ1, thallium flux FluxOR fluorescence; active compounds read high; B-score at 10 µM; 310,000 compounds, 0.35% hits;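 active = fluorescence ratio B-score, a plate-corrected score, at least three library SD, with initial intensity B-score within 5 SD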
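Assay system: stable KCNQ1 CHO-K1 line; medium: assay buffer, equal DMSO in all wells; timing: 90 min dye loading and 20 min compound exposure, both at room temperature; technique: kinetic FluxOR thallium fluorescence, 10-s 1-Hz baseline, 110-s post-stimulus read; read-out basis: B score of baseline-normalized fluorescence ratio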
hERG protect = hERG (human) protection from proarrhythmic block; activation (rescue from dofetilide block), less the hit threshold, % at 10 µM; CHO-hERG, FluxOR thallium flux, dofetilide IC70 present; Q12809; 310,000 compounds, 0.51% hits;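 active = activation above the mean of controls blocked by dofetilide plus 5 SD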;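 note: thallium influx through hERG after potassium depolarization seen as dye fluorescence rise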
KCNQ1 inh = blocks the human KCNQ1 potassium channel. CHO-K1 KCNQ1, FluxOR thallium flux fluorescence; active compounds read high. B-score at 10 µM. 310,000 compounds, 1.3% hits. AID 2642;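 active = compounds whose thallium flux B-score, printed positive for inhibition, exceeds three library SD while starting fluorescence stays within three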;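 note: channel opened by potassium depolarization with thallium stimulus after 20 min compound exposure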
KCNK3 block = human KCNK3 channel inhibition, primary screen | CHO-KCNK3 thallium flux, FluxOR fluorescence; active compounds read low | 340,000 compounds, 0.84% hits | AID 602410 | B-score at 10 µM;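 active = B-score under library mean minus 4 SD, starting fluorescence ratio at most library mean plus 5 SD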;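 note: more negative B-score means stronger inhibition of thallium flux through KCNK3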
Target sequence (O14649 whole entry, looked up): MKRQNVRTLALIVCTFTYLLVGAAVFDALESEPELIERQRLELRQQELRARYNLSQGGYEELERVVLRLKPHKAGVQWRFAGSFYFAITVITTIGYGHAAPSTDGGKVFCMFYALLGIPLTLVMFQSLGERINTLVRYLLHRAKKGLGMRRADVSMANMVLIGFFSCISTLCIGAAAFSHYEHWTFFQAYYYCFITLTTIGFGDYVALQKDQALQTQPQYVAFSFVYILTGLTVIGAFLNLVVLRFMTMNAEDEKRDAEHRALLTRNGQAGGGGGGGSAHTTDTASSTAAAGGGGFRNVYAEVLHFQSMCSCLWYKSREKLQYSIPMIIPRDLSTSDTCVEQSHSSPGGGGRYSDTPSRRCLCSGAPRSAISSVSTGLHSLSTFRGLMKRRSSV
KCNK9 inh = human KCNK9 channel inhibition. AID 488922. Q9NPC2. 310,000 compounds, 1.2% hits. HEK293 KCNK9, FluxOR thallium flux fluorescence; active compounds read low. B-score at 10 µM;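 active = ratio B-score over 3 SD below the library mean, with starting fluorescence within 5 SD of its mean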;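 note: negative B-score means less thallium flux so channel inhibition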
Kir21 inh = Kir2.1 (mouse) channel inhibition | 310,000 compounds, 0.85% hits | HEK293-Kir2.1, FluxOR thallium flux fluorescence; active compounds read low | P35561 | B-score at 10 µM;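 active = fluorescence ratio B-score at or below minus 3 SD of library scores, with starting-brightness B-score within 2 SD, cut at about -4.2 in these data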;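 note: channel flux triggered by added potassium and thallium sulfate stimulus; B-score of peak minus minimum fluorescence over baseline after thallium stimulus; more negative B-score means stronger Kir2.1 block with less thallium influx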
KCNQ1 block val = reconfirmed blocker of the human KCNQ1 potassium channel. shares compounds with KCNQ1 inh. KCNQ1 cell line, FluxOR thallium flux fluorescence. inhibition, % at 10 µM. 1,600 compounds, 93% hits;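 active = primary screen active, with duplicate mean exceeding buffer control mean plus 3 SD of buffer wells, cut at about 28% in these data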;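 note: 0% = buffer control ratio and 100% = XE991 inhibitor control ratio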
CHO KCNQ1 ctr = KCNQ1 inhibitor counter-screen hit in parental CHO cells | parental CHO-K1, FluxOR thallium flux fluorescence ratio; active compounds read low; zero means no signal rise above baseline | fluorescence ratio (Tl flux) at 10 µM | 1,600 compounds, 21% hits | shares compounds with KCNQ1 inh;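 active = mean of duplicate thallium-flux fluorescence ratios in parental host cells more than 5 SD below the buffer control mean, cut at about 0.38 in these data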;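 note: ratio is peak minus minimum fluorescence divided by baseline fluorescence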
KCNQ2 spec = rat KCNQ2 inhibition in KCNQ1 inhibitor specificity screen | shares compounds with KCNQ1 inh | KCNQ2 cells, FluxOR thallium flux fluorescence | AID 651746 | 1,600 compounds, 71% hits | inhibition, % at 10 µM;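 active = mean percent inhibition of the KCNQ2 thallium signal more than 5 SD above the buffer-only control wells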;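 note: KCNQ2 expressed in CHO cells; 0% = buffer control wells and 100% = XE-991 inhibitor control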
KCNQ1-KCNE1 inh = selectivity of KCNQ1 inhibitors: inhibition of human KCNQ1/KCNE1 channel; shares compounds with KCNQ1 inh; AID 652147; KCNQ1/KCNE1 cells, FluxOR thallium flux fluorescence; inhibition, % at 10 µM; 1,600 compounds, 77% hits;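 active = mean percent inhibition of duplicate wells above the buffer-only control mean plus 3 SD of those controls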;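 note: 0% = buffer only wells and 100% = XE-991 inhibitor control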
KCNK9 block conf = confirmation of human KCNK9 potassium channel inhibitors. shares compounds with KCNK9 inh. HEK293 KCNK9 cells, FluxOR thallium flux fluorescence. inhibition, % at 10 µM. 4,900 compounds, 43% hits;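 active = thallium signal inhibited by more than 5 SD of the compound-free buffer control wells, on both duplicate plates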;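 note: 0% = assay buffer control wells without compound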
Kir2-1 spec = selectivity of KCNK9 modulators against mouse Kir2.1; shares compounds with KCNK9 inh; Kir2.1 cells, FluxOR thallium flux fluorescence; inhibition, % at 10 µM; 4,900 compounds, 4% hits; AID 492993;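 active = thallium signal drop more than 5 SD beyond the mean of the no-compound control wells, seen in both duplicate plates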;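 note: signal is fluorescence rise after thallium addition divided by baseline fluorescence; plate controls were assay buffer only for no effect and full block by chlorpromazine control for full effect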
HEK293 Tl ctr = non-induced cell nonspecific activity of KCNK9 modulators; shares compounds with KCNK9 inh; non-induced KCNK9-HEK293, FluxOR thallium flux; inhibition, % at 10 µM; 4,900 compounds, 40% hits; AID 492997;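 active = thallium signal drop beyond 5 SD of the untreated control mean, on both duplicate plates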;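 note: plate controls were buffer only IC0 wells for no effect and SID17386958 at its maximal inhibitory level for full effect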
KCNK3 confirm = human KCNK3 channel inhibition, confirmation assay | AID 651638 | 2,400 compounds, 99% hits | CHO-KCNK3 thallium flux, FluxOR fluorescence; 0% buffer, 100% carvedilol maximal block | shares compounds with KCNK3 block | ratio percent of control, % at 10 µM;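 active = ratio percent of control, averaged over triplicates, above buffer control mean plus 5 SD, cut at about 64% in these data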;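 note: ratio is the fluorescence rise from min to max over baseline after thallium stimulus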
KCNK3 noninduced = activity in cells without induced KCNK3 expression | thallium flux ratio (lower = more inhibition) at 10 µM | non-induced KCNK3 parental cells, FluxOR thallium flux; active compounds read low | shares compounds with KCNK3 block | 2,400 compounds, 40% hits | AID 651747;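 active = thallium flux ratio, averaged over three wells, more than 5 SD below the buffer control mean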;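 note: host cells are CHO cells without KCNK3 induction; ratio is peak minus trough fluorescence over baseline then normalized to buffer controls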
* hit, by the source's call.

Cc1ccc(Cl)c(OCCN2CCc3ccccc3C2)c1 was read as KCNQ1 act inactive, hERG protect -1.7, KCNQ1 inh inactive, KCNK3 block inactive, KCNK9 inh inactive, Kir21 inh -0.17, KCNK9 block conf inactive, Kir2-1 spec inactive and HEK293 Tl ctr inactive.
Screening COCCN1C(=O)/C(=C/c2ccc(Oc3ccc([N+](=O)[O-])cn3)c(OC)c2)SC1=Nc1ccccc1 returned KCNQ1 act inactive, hERG protect -7.2, KCNQ1 inh inactive, KCNK3 block inactive, KCNK9 inh inactive, Kir21 inh 1.63, KCNK9 block conf inactive, Kir2-1 spec inactive and HEK293 Tl ctr inactive.
`Cc1cccc(-c2cc(C(=O)Nc3cccnc3)c3ccccc3n2)c1` gave KCNQ1 act inactive, hERG protect -20.6, KCNQ1 inh 9*, KCNK3 block -8.86*, KCNK9 inh inactive, Kir21 inh -1.88, KCNQ1 block val 124.5*, CHO KCNQ1 ctr 0.373*, KCNQ2 spec 135.7%*, KCNQ1-KCNE1 inh 159.0%*, KCNK3 confirm 125.3* and KCNK3 noninduced 0.101*.
For N#CC1=C(N)SC(N)=C(C#N)C1c1ccc([N+](=O)[O-])cc1 the results were KCNQ1 act inactive, hERG protect -5.8, KCNQ1 inh inactive, KCNK3 block inactive, KCNK9 inh inactive, Kir21 inh -0.39, KCNK9 block conf inactive, Kir2-1 spec inactive and HEK293 Tl ctr inactive.
Screening COc1ccccc1N=c1oc2cc(O)ccc2cc1C(N)=O returned KCNQ1 act inactive, hERG protect -12.2, KCNQ1 inh inactive, KCNK3 block inactive, KCNK9 inh inactive and Kir21 inh 1.59.
For O=C(CCSc1ccc(Cl)cc1)N1CCCCCC1 the results were KCNQ1 act inactive, hERG protect -7.2, KCNQ1 inh inactive, KCNK3 block inactive, KCNK9 inh inactive, Kir21 inh -1.18, KCNK9 block conf inactive, Kir2-1 spec inactive and HEK293 Tl ctr inactive.
Screening Cc1cc(C(=O)N2CCCC(N3CCN(c4cccc(C(F)(F)F)c4)CC3)C2)c(C)o1 (stereo unspecified) returned KCNQ1 act inactive, hERG protect -15.9, KCNQ1 inh inactive, KCNK3 block inactive, KCNK9 inh inactive, Kir21 inh 0.28, KCNK9 block conf inactive, Kir2-1 spec inactive and HEK293 Tl ctr inactive.
COc1ccc(NC(=S)NCCCN2CCCC2)cc1 was read as KCNQ1 act inactive, hERG protect -13.3, KCNQ1 inh inactive, KCNK3 block inactive, KCNK9 inh inactive and Kir21 inh 0.03.
